Activity calls are given as the source filed them. The calls are words filed in the database; no cut-off is given here.

Results on five molecules are retold here after ChEMBL document CHEMBL1154121, “alpha-Substituted norstatines as the transition-state mimic in inhibitors of multiple digestive vacuole malaria aspartic proteases” (Bioorg Med Chem, 2009).

Sequence of Plasmepsin II (P46925 whole entry): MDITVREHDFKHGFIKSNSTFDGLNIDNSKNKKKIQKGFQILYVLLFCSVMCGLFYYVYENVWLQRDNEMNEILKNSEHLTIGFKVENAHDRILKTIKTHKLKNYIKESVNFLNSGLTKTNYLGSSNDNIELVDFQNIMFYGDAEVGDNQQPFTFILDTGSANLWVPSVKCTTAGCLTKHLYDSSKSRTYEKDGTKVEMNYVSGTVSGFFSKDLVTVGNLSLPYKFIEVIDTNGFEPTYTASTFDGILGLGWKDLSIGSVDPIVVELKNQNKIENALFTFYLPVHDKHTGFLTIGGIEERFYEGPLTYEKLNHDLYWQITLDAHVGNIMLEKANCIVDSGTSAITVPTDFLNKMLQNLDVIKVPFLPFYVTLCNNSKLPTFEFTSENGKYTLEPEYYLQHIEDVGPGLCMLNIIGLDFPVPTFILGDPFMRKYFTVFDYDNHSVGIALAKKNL
Sequence of Beta-secretase 1 (Homo sapiens) (P56817 whole entry): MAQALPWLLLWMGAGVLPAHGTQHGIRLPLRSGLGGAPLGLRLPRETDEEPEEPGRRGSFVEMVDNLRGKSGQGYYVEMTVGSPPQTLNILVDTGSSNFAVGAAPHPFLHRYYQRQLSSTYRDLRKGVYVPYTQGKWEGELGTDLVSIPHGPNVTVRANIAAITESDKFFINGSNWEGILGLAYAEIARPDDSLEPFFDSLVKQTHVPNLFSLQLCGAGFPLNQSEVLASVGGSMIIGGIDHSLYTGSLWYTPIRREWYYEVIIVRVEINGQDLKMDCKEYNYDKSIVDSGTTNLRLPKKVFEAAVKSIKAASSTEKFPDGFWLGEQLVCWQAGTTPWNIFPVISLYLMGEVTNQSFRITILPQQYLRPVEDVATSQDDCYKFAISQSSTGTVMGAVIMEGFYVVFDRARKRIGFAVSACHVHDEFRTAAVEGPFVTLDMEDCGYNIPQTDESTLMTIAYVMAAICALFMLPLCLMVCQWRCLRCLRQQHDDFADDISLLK
T1 sequence (P07339 65-162 limits assumed): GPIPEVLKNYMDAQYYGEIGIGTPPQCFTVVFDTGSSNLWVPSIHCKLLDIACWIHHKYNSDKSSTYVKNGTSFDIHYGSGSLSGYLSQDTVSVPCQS
T1 sequence (P07339 169-412 limits assumed): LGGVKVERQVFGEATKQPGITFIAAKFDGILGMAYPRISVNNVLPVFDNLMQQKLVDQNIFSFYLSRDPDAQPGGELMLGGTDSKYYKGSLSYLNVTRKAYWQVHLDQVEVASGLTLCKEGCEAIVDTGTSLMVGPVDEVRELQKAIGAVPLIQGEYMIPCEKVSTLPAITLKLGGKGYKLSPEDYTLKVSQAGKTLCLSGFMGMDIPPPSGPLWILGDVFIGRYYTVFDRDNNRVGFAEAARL
Sequence of Aspartic protease PM4 (O60989 whole entry): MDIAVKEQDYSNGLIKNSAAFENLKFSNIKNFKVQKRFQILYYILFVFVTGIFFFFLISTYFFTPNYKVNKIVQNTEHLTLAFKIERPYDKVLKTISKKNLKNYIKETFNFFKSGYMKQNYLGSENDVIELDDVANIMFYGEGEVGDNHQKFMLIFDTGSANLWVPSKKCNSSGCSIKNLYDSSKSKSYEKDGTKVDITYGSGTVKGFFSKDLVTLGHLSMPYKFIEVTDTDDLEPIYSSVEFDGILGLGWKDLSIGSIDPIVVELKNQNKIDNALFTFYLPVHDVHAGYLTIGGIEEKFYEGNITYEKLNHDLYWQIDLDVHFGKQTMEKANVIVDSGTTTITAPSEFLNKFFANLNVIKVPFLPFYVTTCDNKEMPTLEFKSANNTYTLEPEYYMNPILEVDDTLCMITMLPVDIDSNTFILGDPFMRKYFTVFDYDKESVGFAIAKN
Sequence of Protease (Q9YQ12 whole entry): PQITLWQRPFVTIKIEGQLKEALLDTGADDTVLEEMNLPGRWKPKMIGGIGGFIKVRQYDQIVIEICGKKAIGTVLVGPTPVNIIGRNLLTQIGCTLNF

Tested on in one assay: not listed separately
Briefly: Inhibition of Plasmodium ovale plasmepsin-4 expressed in Escherichia coli BL21 (DE3) by spectrophotometric assay with chromogenic substrate.
Conditions: not given
As to `Cc1cccc(C)c1OCC(=O)NC[C@@](O)(Cc1ccccc1)C(=O)N1CSC(C)(C)[C@@H]1C(=O)N[C@H]1c2ccccc2C[C@H]1O`, the Ki – broadly, the dissociation constant of the complex between target and ligand, obtained from inhibition or displacement – came out at 1300 nM.
Consider `Cc1cccc(C)c1OCC(=O)NC[C@@](O)(CCc1ccccc1)C(=O)N1CSC(C)(C)[C@@H]1C(=O)N[C@H]1c2ccccc2C[C@H]1O`, for which the Ki amounted to 1000 nM.
On the same count and under the same terms, in the case of `Cc1cccc(C)c1OCC(=O)NC[C@](O)(Cc1ccccc1)C(=O)N1CSC(C)(C)[C@@H]1C(=O)N[C@H]1c2ccccc2C[C@H]1O` it was 610 nM.
Still for that read-out and setting: as for `Cc1cccc(C)c1OCC(=O)NC[C@](O)(Cc1ccccc1)C(=O)N1CSC(C)(C)[C@H]1C(=O)N[C@H]1c2ccccc2C[C@H]1O`, the figure is 530 nM.
On the same count and under the same terms, as for `Cc1cccc(C)c1OCC(=O)NC[C@@](O)(CCc1ccccc1)C(=O)N1CSC(C)(C)[C@H]1C(=O)N[C@H]1c2ccccc2C[C@H]1O`, the figure is 4500 nM.

The next assay concerns the target Aspartic protease PM4 (Plasmodium vivax, UniProt O60989). As to the kind of experiment: Inhibition of Plasmodium vivax plasmepsin-4 expressed in Escherichia coli BL21 (DE3) by spectrophotometric assay with chromogenic substrate.
Conditions: not given
`Cc1cccc(C)c1OCC(=O)NC[C@@](O)(Cc1ccccc1)C(=O)N1CSC(C)(C)[C@@H]1C(=O)N[C@H]1c2ccccc2C[C@H]1O` yielded a Ki of 160 nM.
On the same count and under the same terms, as for `Cc1cccc(C)c1OCC(=O)NC[C@@](O)(CCc1ccccc1)C(=O)N1CSC(C)(C)[C@@H]1C(=O)N[C@H]1c2ccccc2C[C@H]1O`, the figure is 390 nM; as for `Cc1cccc(C)c1OCC(=O)NC[C@](O)(Cc1ccccc1)C(=O)N1CSC(C)(C)[C@@H]1C(=O)N[C@H]1c2ccccc2C[C@H]1O`, 120 nM; as for `Cc1cccc(C)c1OCC(=O)NC[C@](O)(Cc1ccccc1)C(=O)N1CSC(C)(C)[C@H]1C(=O)N[C@H]1c2ccccc2C[C@H]1O`, 190 nM.
Still for that read-out and setting: in the case of `Cc1cccc(C)c1OCC(=O)NC[C@@](O)(CCc1ccccc1)C(=O)N1CSC(C)(C)[C@H]1C(=O)N[C@H]1c2ccccc2C[C@H]1O` it was 370 nM.

Tested on in the next assay: not listed separately
As to the kind of experiment: Selectivity ratio of Ki for human liver cathepsin D to Ki for Plasmodium falciparum plasmepsin-2 expressed in Escherichia coli BL21 (DE3).
Conditions: not given
Consider `Cc1cccc(C)c1OCC(=O)NC[C@@](O)(CCc1ccccc1)C(=O)N1CSC(C)(C)[C@@H]1C(=O)N[C@H]1c2ccccc2C[C@H]1O`, for which the Ratio Ki is > 20000.

Another assay concerns the target Protease (Human immunodeficiency virus 1, UniProt Q9YQ12). As to the kind of experiment: Inhibition of HIV1 protease.
Conditions: not given
Put shortly: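 Recombinant HIV-1 protease expressed in E. coli; Ki from fluorometric assay, two independent measurements; a reference inhibitor included to check variability, standard deviation ±50% of mean.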
`Cc1cccc(C)c1OCC(=O)NC[C@](O)(Cc1ccccc1)C(=O)N1CSC(C)(C)[C@@H]1C(=O)N[C@H]1c2ccccc2C[C@H]1O` returned a Ki of 670 nM.

Tested on in the next assay: not listed separately
Briefly: Inhibition of Plasmodium malariae plasmepsin-4 expressed in Escherichia coli BL21 (DE3) by spectrophotometric assay with chromogenic substrate.
Conditions: not given
In the case of `Cc1cccc(C)c1OCC(=O)NC[C@@](O)(Cc1ccccc1)C(=O)N1CSC(C)(C)[C@@H]1C(=O)N[C@H]1c2ccccc2C[C@H]1O`, the affinity, expressed as Ki, was 210 nM.
Still for that read-out and setting: as for `Cc1cccc(C)c1OCC(=O)NC[C@@](O)(CCc1ccccc1)C(=O)N1CSC(C)(C)[C@@H]1C(=O)N[C@H]1c2ccccc2C[C@H]1O`, the figure is 1100 nM.
Same read-out and setting: as for `Cc1cccc(C)c1OCC(=O)NC[C@](O)(Cc1ccccc1)C(=O)N1CSC(C)(C)[C@@H]1C(=O)N[C@H]1c2ccccc2C[C@H]1O`, the figure is 420 nM.
Molecule `Cc1cccc(C)c1OCC(=O)NC[C@](O)(Cc1ccccc1)C(=O)N1CSC(C)(C)[C@H]1C(=O)N[C@H]1c2ccccc2C[C@H]1O` yielded a Ki of 250 nM.
Take `Cc1cccc(C)c1OCC(=O)NC[C@@](O)(CCc1ccccc1)C(=O)N1CSC(C)(C)[C@H]1C(=O)N[C@H]1c2ccccc2C[C@H]1O`: the Ki was found to be 7900 nM.

A further assay addresses Beta-secretase 1 (Homo sapiens) (UniProt P56817). Briefly: Inhibition of human BACE1 at < 10 uM.
Conditions: not given
Regarding `Cc1cccc(C)c1OCC(=O)NC[C@@](O)(Cc1ccccc1)C(=O)N1CSC(C)(C)[C@@H]1C(=O)N[C@H]1c2ccccc2C[C@H]1O`, the result was inactive.
Regarding `Cc1cccc(C)c1OCC(=O)NC[C@](O)(Cc1ccccc1)C(=O)N1CSC(C)(C)[C@@H]1C(=O)N[C@H]1c2ccccc2C[C@H]1O`, the result was inactive.
Same read-out and setting: in the case of `Cc1cccc(C)c1OCC(=O)NC[C@](O)(Cc1ccccc1)C(=O)N1CSC(C)(C)[C@H]1C(=O)N[C@H]1c2ccccc2C[C@H]1O` it was “inactive”.

For another assay, the system named is Human immunodeficiency virus 1. As to the kind of experiment: Antiviral activity against HIV1 3B infected in human MT4 cells. The settings on record: Human immunodeficiency virus 1, 3B. Type of assay: functional, organism-based.
On to `Cc1cccc(C)c1OCC(=O)NC[C@@](O)(CCc1ccccc1)C(=O)N1CSC(C)(C)[C@H]1C(=O)N[C@H]1c2ccccc2C[C@H]1O`, for which the EC50 (as a rule, the concentration at which the effect is half-maximal) was 6400 nM.

The next assay has as its target T1, Cathepsin D (Homo sapiens, UniProt P07339). As to the kind of experiment: Inhibition of human liver cathepsin D.
Conditions: not given
An outline of the steps:
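Human liver cathepsin D activated 20 min at 37 °C in 100 mM sodium acetate pH 4.5, 10% glycerol, 0.01% Tween 20. Inhibitor serially diluted in DMSO (1% final) added before 3 µM DABCYL-Glu-Arg-Nle-Phe-Leu-Ser-Phe-Pro-EDANS; fluorescence increase read over 10 min. IC50 from Langmuir isotherm assuming competitive inhibition, converted to Ki via IC50/(1+[S]/Km); top concentration limited to 10.0 µM by inhibitor fluorescence.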
Regarding `Cc1cccc(C)c1OCC(=O)NC[C@@](O)(Cc1ccccc1)C(=O)N1CSC(C)(C)[C@@H]1C(=O)N[C@H]1c2ccccc2C[C@H]1O`, the Ki was > 10000 nM.
The same measure, in the same setting: in the case of `Cc1cccc(C)c1OCC(=O)NC[C@@](O)(CCc1ccccc1)C(=O)N1CSC(C)(C)[C@@H]1C(=O)N[C@H]1c2ccccc2C[C@H]1O` it was > 10000 nM; in that of `Cc1cccc(C)c1OCC(=O)NC[C@](O)(Cc1ccccc1)C(=O)N1CSC(C)(C)[C@@H]1C(=O)N[C@H]1c2ccccc2C[C@H]1O`, > 10000 nM; in that of `Cc1cccc(C)c1OCC(=O)NC[C@](O)(Cc1ccccc1)C(=O)N1CSC(C)(C)[C@H]1C(=O)N[C@H]1c2ccccc2C[C@H]1O`, > 10000 nM.
As for `Cc1cccc(C)c1OCC(=O)NC[C@@](O)(CCc1ccccc1)C(=O)N1CSC(C)(C)[C@H]1C(=O)N[C@H]1c2ccccc2C[C@H]1O`, the Ki is > 10000 nM.

A further assay addresses Plasmepsin II (Plasmodium falciparum, UniProt P46925). As to the kind of experiment: Inhibition of Plasmodium falciparum plasmepsin-2 expressed in Escherichia coli BL21 (DE3) by spectrophotometric assay with chromogenic substrate.
Conditions: not given
As to `Cc1cccc(C)c1OCC(=O)NC[C@@](O)(Cc1ccccc1)C(=O)N1CSC(C)(C)[C@@H]1C(=O)N[C@H]1c2ccccc2C[C@H]1O`, the Ki worked out at 830 nM.
In the case of `Cc1cccc(C)c1OCC(=O)NC[C@@](O)(CCc1ccccc1)C(=O)N1CSC(C)(C)[C@@H]1C(=O)N[C@H]1c2ccccc2C[C@H]1O`, the Ki stood at 440 nM.
Molecule `Cc1cccc(C)c1OCC(=O)NC[C@](O)(Cc1ccccc1)C(=O)N1CSC(C)(C)[C@@H]1C(=O)N[C@H]1c2ccccc2C[C@H]1O` returned a Ki of 1700 nM.
For `Cc1cccc(C)c1OCC(=O)NC[C@](O)(Cc1ccccc1)C(=O)N1CSC(C)(C)[C@H]1C(=O)N[C@H]1c2ccccc2C[C@H]1O`, the Ki was > 20000 nM.
The same measure, in the same setting: in the case of `Cc1cccc(C)c1OCC(=O)NC[C@@](O)(CCc1ccccc1)C(=O)N1CSC(C)(C)[C@H]1C(=O)N[C@H]1c2ccccc2C[C@H]1O` it was 1400 nM.

Tested on in another assay: not listed separately
Briefly: Inhibition of Plasmodium falciparum plasmepsin-4 expressed in Escherichia coli BL21 (DE3) by spectrophotometric assay with chromogenic substrate.
Conditions: not given
Take `Cc1cccc(C)c1OCC(=O)NC[C@@](O)(Cc1ccccc1)C(=O)N1CSC(C)(C)[C@@H]1C(=O)N[C@H]1c2ccccc2C[C@H]1O`: the affinity corresponds to a Ki of 1700 nM.
On the same count and under the same terms, in the case of `Cc1cccc(C)c1OCC(=O)NC[C@@](O)(CCc1ccccc1)C(=O)N1CSC(C)(C)[C@@H]1C(=O)N[C@H]1c2ccccc2C[C@H]1O` it was 6300 nM; in that of `Cc1cccc(C)c1OCC(=O)NC[C@](O)(Cc1ccccc1)C(=O)N1CSC(C)(C)[C@@H]1C(=O)N[C@H]1c2ccccc2C[C@H]1O`, 1700 nM; in that of `Cc1cccc(C)c1OCC(=O)NC[C@](O)(Cc1ccccc1)C(=O)N1CSC(C)(C)[C@H]1C(=O)N[C@H]1c2ccccc2C[C@H]1O`, 720 nM.
On the same count and under the same terms, in the case of `Cc1cccc(C)c1OCC(=O)NC[C@@](O)(CCc1ccccc1)C(=O)N1CSC(C)(C)[C@H]1C(=O)N[C@H]1c2ccccc2C[C@H]1O` it was 3100 nM.

In another assay the target is T1, Cathepsin D. As to the kind of experiment: Ratio of compound Ki to KNI-10006 Ki for human liver cathepsin D.
Conditions: not given
`Cc1cccc(C)c1OCC(=O)NC[C@@](O)(Cc1ccccc1)C(=O)N1CSC(C)(C)[C@@H]1C(=O)N[C@H]1c2ccccc2C[C@H]1O`: the Ratio Ki is 5000.
In the case of `Cc1cccc(C)c1OCC(=O)NC[C@@](O)(CCc1ccccc1)C(=O)N1CSC(C)(C)[C@@H]1C(=O)N[C@H]1c2ccccc2C[C@H]1O`, the Ratio Ki stood at 5000.
Still for that read-out and setting: as for `Cc1cccc(C)c1OCC(=O)NC[C@](O)(Cc1ccccc1)C(=O)N1CSC(C)(C)[C@@H]1C(=O)N[C@H]1c2ccccc2C[C@H]1O`, the figure is 5000; as for `Cc1cccc(C)c1OCC(=O)NC[C@](O)(Cc1ccccc1)C(=O)N1CSC(C)(C)[C@H]1C(=O)N[C@H]1c2ccccc2C[C@H]1O`, 5000; as for `Cc1cccc(C)c1OCC(=O)NC[C@@](O)(CCc1ccccc1)C(=O)N1CSC(C)(C)[C@H]1C(=O)N[C@H]1c2ccccc2C[C@H]1O`, 5000.
